Results taken from ChEMBL document CHEMBL3091303, “1,3-Dialkyl-substituted tetrahydropyrimido[1,2-f]purine-2,4-diones as multiple target drugs for the potential treatment of neurodegenerative diseases” (Bioorg Med Chem, 2013).

Tests used:
[1] = target: T1, Amine oxidase [flavin-containing] B (Homo sapiens, UniProt P27338); assay: Inhibition of human MAO-B
T1 sequence (P27338 whole entry): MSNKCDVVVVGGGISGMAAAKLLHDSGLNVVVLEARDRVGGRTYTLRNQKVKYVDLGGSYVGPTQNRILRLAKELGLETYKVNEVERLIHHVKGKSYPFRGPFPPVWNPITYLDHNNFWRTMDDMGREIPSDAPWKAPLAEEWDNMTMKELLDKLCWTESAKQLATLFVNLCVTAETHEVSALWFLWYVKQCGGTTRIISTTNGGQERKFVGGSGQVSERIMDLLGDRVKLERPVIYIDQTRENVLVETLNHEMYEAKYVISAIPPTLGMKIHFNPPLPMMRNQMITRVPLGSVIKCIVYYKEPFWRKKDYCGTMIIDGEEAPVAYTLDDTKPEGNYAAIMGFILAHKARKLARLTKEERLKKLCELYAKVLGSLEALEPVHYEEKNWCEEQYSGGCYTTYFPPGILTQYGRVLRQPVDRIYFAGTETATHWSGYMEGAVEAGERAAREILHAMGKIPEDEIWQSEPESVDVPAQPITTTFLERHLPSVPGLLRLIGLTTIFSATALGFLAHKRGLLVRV

[2] = target: Adenosine receptor A2a (Rattus norvegicus, UniProt P30543); assay: Displacement of [3H]MSX-2 from adenosine A2A receptor in rat brain striatum; type: tissue-based
Adenosine receptor A2a (Rattus norvegicus, UniProt P30543), sequence (P30543 whole entry): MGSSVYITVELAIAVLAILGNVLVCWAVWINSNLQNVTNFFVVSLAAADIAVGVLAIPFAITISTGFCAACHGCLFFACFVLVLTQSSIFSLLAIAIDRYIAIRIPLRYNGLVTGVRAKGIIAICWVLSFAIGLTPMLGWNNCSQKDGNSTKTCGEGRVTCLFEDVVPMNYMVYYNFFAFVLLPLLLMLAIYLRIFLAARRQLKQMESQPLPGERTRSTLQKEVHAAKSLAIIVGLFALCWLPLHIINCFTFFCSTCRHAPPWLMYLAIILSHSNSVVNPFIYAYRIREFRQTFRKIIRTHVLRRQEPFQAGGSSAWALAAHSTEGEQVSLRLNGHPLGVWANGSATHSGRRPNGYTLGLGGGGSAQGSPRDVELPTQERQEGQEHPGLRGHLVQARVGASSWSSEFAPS

[3] = target: T2, MAO-A (amine oxidase [flavin-containing] A) (Homo sapiens, UniProt P21397); assay: Inhibition of human MAO-A at 10 uM relative to control
T2 sequence (P21397 whole entry): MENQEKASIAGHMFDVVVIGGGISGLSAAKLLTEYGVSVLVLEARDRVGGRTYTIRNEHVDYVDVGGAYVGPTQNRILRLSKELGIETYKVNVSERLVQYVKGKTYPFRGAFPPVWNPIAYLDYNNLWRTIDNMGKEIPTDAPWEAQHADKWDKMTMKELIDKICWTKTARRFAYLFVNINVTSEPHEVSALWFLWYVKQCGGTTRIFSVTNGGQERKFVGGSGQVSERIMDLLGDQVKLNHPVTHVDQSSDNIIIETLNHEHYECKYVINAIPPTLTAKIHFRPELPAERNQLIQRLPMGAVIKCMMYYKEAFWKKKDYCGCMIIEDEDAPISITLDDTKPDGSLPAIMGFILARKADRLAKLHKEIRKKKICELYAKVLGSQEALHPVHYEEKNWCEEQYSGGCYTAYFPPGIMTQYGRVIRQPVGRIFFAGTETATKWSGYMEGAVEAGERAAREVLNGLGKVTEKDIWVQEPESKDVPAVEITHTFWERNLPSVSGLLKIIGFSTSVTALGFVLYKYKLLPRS
Procedure, shortened: (§1)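 Human MAO-A and MAO-B inhibition, screened first at a test concentration of 10 µM.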

[4] = target: T3, Amine oxidase [flavin-containing] A (Homo sapiens, UniProt P21397); assay: Inhibition of human MAO-A; procedure, shortened: as §1
T3 sequence (P21397 whole entry): T2 sequence (P21397 whole entry)

[5] = target: T4, Adenosine receptor A3 (Homo sapiens) (UniProt P0DMS8); assay: Displacement of [3H]PSB-11 from human adenosine A3 receptor expressed in CHO cells relative to control; type: cell-based; design: concentration or dose not given beside the values; settings: concentration not given here
T4 sequence (whole entry): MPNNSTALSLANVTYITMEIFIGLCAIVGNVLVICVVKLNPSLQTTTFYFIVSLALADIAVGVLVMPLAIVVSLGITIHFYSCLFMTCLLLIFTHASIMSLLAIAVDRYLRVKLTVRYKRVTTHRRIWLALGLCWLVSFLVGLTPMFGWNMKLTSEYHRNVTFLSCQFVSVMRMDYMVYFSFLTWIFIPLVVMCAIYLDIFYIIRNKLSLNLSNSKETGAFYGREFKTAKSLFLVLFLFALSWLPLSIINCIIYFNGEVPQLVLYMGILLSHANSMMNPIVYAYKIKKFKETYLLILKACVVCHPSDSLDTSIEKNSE

[6] = target: T5, Adenosine receptor A1 (Rattus norvegicus) (UniProt P25099); assay: Displacement of [3H]CCPA from adenosine A1 receptor in rat brain cortex relative to control; type: tissue-based; design: concentration or dose not given beside the values; settings: concentration not given here
T5 sequence (whole entry): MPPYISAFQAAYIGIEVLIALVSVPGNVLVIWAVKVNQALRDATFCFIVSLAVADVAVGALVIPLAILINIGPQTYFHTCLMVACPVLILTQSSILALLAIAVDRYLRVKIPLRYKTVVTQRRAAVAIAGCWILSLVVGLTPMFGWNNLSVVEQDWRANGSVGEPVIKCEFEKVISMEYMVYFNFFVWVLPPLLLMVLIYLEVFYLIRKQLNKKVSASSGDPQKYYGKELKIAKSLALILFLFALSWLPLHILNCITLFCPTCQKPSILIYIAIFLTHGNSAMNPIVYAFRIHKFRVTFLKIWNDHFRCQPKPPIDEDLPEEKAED
Procedure, shortened: (§2)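 Radioligand binding to rat A1 receptors in rat brain cortical membrane preparations. Values are given as Ki, or as % inhibition of radioligand binding at the indicated concentration.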

[7] = target: T6, Adenosine receptor A3 (Homo sapiens, UniProt P0DMS8); assay: Displacement of [3H]PSB-11 from human adenosine A3 receptor expressed in CHO cells; type: cell-based
T6 sequence (P0DMS8 whole entry): T4 sequence (whole entry)

[8] = target: T7, Adenosine receptor A2b (Homo sapiens) (UniProt P29275); assay: Displacement of [3H]PSB-603 from human adenosine A2B receptor relative to control; design: concentration or dose not given beside the values; settings: concentration not given here
T7 sequence (whole entry): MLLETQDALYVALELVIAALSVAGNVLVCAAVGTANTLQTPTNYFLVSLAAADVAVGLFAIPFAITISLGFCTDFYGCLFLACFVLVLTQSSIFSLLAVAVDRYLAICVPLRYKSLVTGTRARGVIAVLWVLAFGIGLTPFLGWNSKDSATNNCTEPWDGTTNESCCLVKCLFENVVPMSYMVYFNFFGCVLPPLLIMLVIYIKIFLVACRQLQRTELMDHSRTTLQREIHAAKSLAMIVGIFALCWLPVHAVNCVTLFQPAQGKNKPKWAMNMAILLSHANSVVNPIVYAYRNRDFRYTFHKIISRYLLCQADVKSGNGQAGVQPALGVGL

[9] = target: T8, Adenosine receptor A1 (Rattus norvegicus, UniProt P25099); assay: Displacement of [3H]CCPA from adenosine A1 receptor in rat brain cortex; type: tissue-based; procedure, shortened: as §2
T8 sequence (P25099 whole entry): T5 sequence (whole entry)

[10] = target: T9, Adenosine receptor A2b (Homo sapiens, UniProt P29275); assay: Displacement of [3H]PSB-603 from human adenosine A2B receptor
T9 sequence (P29275 whole entry): T7 sequence (whole entry)

[11] = target: T10, Adenosine receptor A1 (Homo sapiens, UniProt P30542); assay: Displacement of [3H]CCPA from human adenosine A1 receptor expressed in CHO cells; type: cell-based
T10 sequence (P30542 whole entry): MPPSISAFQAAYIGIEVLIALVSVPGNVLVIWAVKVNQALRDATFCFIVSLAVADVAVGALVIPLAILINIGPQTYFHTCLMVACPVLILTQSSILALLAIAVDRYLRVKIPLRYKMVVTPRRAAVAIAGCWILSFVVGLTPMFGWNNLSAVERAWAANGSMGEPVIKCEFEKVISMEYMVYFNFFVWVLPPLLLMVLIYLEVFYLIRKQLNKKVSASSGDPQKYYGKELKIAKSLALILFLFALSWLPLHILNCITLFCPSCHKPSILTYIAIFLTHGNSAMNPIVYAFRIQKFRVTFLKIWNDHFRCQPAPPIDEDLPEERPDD
Procedure, shortened: (§3)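 Radioligand binding to human receptors recombinantly expressed in Chinese hamster ovary (CHO) cells. Results are Ki, or % inhibition of radioligand binding at the indicated concentration.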

[12] = target: T11, MAO-B (amine oxidase [flavin-containing] B) (Homo sapiens, UniProt P27338); assay: Inhibition of human MAO-B at 10 uM relative to control; procedure, shortened: as §1
T11 sequence (P27338 whole entry): T1 sequence (P27338 whole entry)

[13] = target: Adenosine receptor A2a (Homo sapiens, UniProt P29274); assay: Displacement of [3H]MSX-2 from human adenosine A2A receptor expressed in CHO cells; type: cell-based; procedure, shortened: as §3
Adenosine receptor A2a (Homo sapiens, UniProt P29274), sequence (P29274 whole entry): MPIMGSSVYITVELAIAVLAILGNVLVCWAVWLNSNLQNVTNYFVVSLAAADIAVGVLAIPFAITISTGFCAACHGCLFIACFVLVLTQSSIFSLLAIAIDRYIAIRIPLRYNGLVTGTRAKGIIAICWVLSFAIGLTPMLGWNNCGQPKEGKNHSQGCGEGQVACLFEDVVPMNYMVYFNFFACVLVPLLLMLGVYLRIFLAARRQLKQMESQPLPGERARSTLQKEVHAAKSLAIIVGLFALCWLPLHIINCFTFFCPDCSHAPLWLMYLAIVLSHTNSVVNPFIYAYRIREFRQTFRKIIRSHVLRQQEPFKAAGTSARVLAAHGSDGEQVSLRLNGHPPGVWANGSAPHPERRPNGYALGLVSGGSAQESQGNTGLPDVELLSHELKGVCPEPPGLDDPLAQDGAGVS

SMILES	IC50 [1]	Ki [2]	inhibition at 10 µM [3]	IC50 [4]	inhibition [5]	inhibition [6]	Ki [7]	inhibition [8]	Ki [9]	Ki [10]	Ki [11]	inhibition at 10 µM [12]	Ki [13]
CCn1c(=O)c2c(nc3n2CCCN3CCc2ccc(OC)c(OC)c2)n(CC)c1=O	5.87 µM	1.88 µM	4%	> 10 µM	32%	35%	> 10 µM	15%	> 10 µM	> 1 µM	–	–	–
C#CCn1c(=O)c2c(nc3n2CCCN3CCc2ccc(OC)cc2)n(C)c1=O	> 10 µM	0.288 µM	–	–	13%	–	> 1 µM	8%	3.14 µM	> 1 µM	4.4 µM	25%	0.508 µM
CCCn1c(=O)c2c(nc3n2CCCN3CC(=O)N2CCN(Cc3ccc(C(F)(F)F)cc3)CC2)n(CCC)c1=O	2.98 µM	7.31 µM	5%	> 10 µM	–	23%	0.541 µM	15%	> 1.5 µM	> 1 µM	–	–	–
C#CCn1c(=O)c2c(nc3n2CCCN3c2ccc(F)cc2)n(C)c1=O	> 10 µM	1.94 µM	–	–	22%	–	> 10 µM	7%	1.19 µM	> 1 µM	3.61 µM	17%	2.12 µM
C#CCn1c(=O)c2c(nc3n2CCCN3CCc2cccs2)n(C)c1=O	> 10 µM	0.71 µM	–	–	20%	–	> 1 µM	16%	0.99 µM	> 1 µM	1.41 µM	17%	0.317 µM
Cn1c(=O)c2c(nc3n2CCCN3CCc2cccc(Cl)c2)n(C)c1=O	1.35 µM	0.166 µM	-4%	> 10 µM	43%	–	> 10 µM	1%	1.76 µM	> 1 µM	–	–	1.35 µM
C#CCn1c(=O)c2c(nc3n2CCCN3CCc2ccc(O)cc2)n(C)c1=O	> 10 µM	0.276 µM	–	–	28%	–	> 10 µM	12%	0.501 µM	> 10 µM	8.26 µM	37%	0.346 µM
CCn1c(=O)c2c(nc3n2CCCN3c2ccc(O)cc2)n(CC)c1=O	10 µM	10.9 µM	11%	> 10 µM	29%	30%	> 10 µM	22%	> 10 µM	> 1 µM	–	56%	–
C#CCn1c(=O)c2c(nc3n2CCCN3C2CCCCC2)n(C)c1=O	> 10 µM	0.361 µM	–	–	25%	–	> 10 µM	–	0.515 µM	17.1 µM	2.36 µM	26%	0.311 µM
Cn1c(=O)c2c(nc3n2CCCN3CCc2ccc(Cl)cc2)n(C)c1=O	0.624 µM	0.515 µM	4%	> 10 µM	38%	–	> 10 µM	8%	3.03 µM	> 1 µM	–	–	5.61 µM
Cn1c(=O)c2c(nc3n2CCCN3c2ccc(Cl)c(Cl)c2)n(C)c1=O	10 µM	4.7 µM	12%	> 10 µM	12%	28%	> 1 µM	3%	> 10 µM	> 1 µM	–	50%	–
Cn1c(=O)c2c(nc3n2CCCN3CC(=O)N2CCN(Cc3ccccc3)CC2)n(C)c1=O	10 µM	14 µM	4%	> 10 µM	23%	0%	> 0.3 µM	-7%	> 1.5 µM	> 0.3 µM	–	55%	–
CCCn1c(=O)c2c(nc3n2CCCN3CC(=O)N2CCN(Cc3ccccc3)CC2)n(CCC)c1=O	> 10 µM	8.22 µM	–	–	28%	17%	> 1 µM	0%	> 1.5 µM	> 1 µM	–	15%	–
Cn1c(=O)c2c(nc3n2CCCN3CCc2ccc(Cl)c(Cl)c2)n(C)c1=O	0.0869 µM	0.78 µM	-2%	> 10 µM	23%	–	> 10 µM	10%	7.24 µM	> 1 µM	–	–	5.25 µM
C#CCn1c(=O)c2c(nc3n2CCCN3C2CCC2)n(C)c1=O	> 10 µM	0.38 µM	–	–	13%	–	> 10 µM	–	1.07 µM	3.97 µM	0.866 µM	19%	0.231 µM
CCn1c(=O)c2c(nc3n2CCCN3CCc2cc(OC)c(OC)c(OC)c2)n(CC)c1=O	> 10 µM	3.87 µM	–	–	24%	14%	> 10 µM	6%	> 10 µM	> 1 µM	–	25%	–
